From PubChem
Ab BasE inh: BasE siderophore biosynthesis inhibition | purified BasE, fluorescence polarization binding displacement | inhibition, % (test concentration not listed) | 0.1% of 84,000 active | AID 485350; in the data active = inhibition above about 25%, passing the limit was not always enough;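 also: 0% = negative plate control signal and 100% = positive plate control signal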
LANA-nucl inh: inhibitors of KSHV LANA binding to nucleosomes; FITC-LANA1-23 / chicken nucleosome fluorescence polarization; hits give low values; 0.3% of 51,000 active; z-score (test concentration not listed);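 active = both repeat wells score below -2 in polarization z-score versus plate sample wells, excluding overly bright wells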
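Test system: purified chicken nucleosomes with FITC-labelled LANA N-terminal peptide (1-23); Input: 240 nM purified chicken nucleosomes (480 nM peptide binding sites), final; Medium: TEN-BT buffer, pH 7.5; Timing: 10–45 min, room temperature; Technique: fluorescence polarization, 480 nm excitation, 535 nm parallel and perpendicular emission; Replication: duplicates.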
Numbers without * were called inactive; . = no result given. Only a selection was taken, and hits are over-represented in it overall.

SMILES	Ab BasE inh	LANA-nucl inh
O=c1[nH]c2c(s1)C1c3ccccc3OC3CCCC(S2)C31 (configuration not stated)	7.8	-9.75*
COC(=O)c1sc(-n2cccc2)c(C(=O)OC)c1C	-1.7	-0.049
COc1ccc(CNS(=O)(=O)c2cccc3nsnc23)cc1	-0.4	-0.192
O=C1CS/C(=C/C(=O)c2ccc(Cl)cc2)N1	-1.9	-0.477
N#Cc1ccccc1CNCc1cccs1	-0.1	-2.13*
O=C(NCc1ccc2c(c1)OCO2)c1ccc(S(=O)(=O)N2CCCC2)cc1	-2.8	0.835
Cc1cc(C)c(C(=O)CN2C(=O)NC(CC(C)C)C2=O)cc1C (configuration not stated)	2.5	.
CC1=CC(C)=N/C1=C/c1c(O)[nH]c(=O)[nH]c1=O	1.3	-7.64*
Cc1nn(C)c2c(=O)c(=O)c2n(C)[nH]1	5.0	-3.57*
CC(C)CCNC(=O)C1CCCN(S(=O)(=O)N2CCC3(CC2)OCCO3)C1 (configuration not stated)	1.6	-2.17*
N#C/C(=C/c1cn(CC(=O)O)c2ccccc12)c1ccc(C(=O)O)cc1	-1.4	1.51
O=C1CC(c2ccccc2O)=NN1	26.7*	.
Cc1ccc(C)c(OCCn2cc(/C=C3\C(=N)N4N=C(S(C)(=O)=O)SC4=NC3=O)c3ccccc32)c1	7.5	-0.0335
COc1cccc(NC(=O)Cn2ncc3c2-c2ccccc2OC3)c1	-0.9	-2.31*
O=C(NC1CCCCCC1)C1CCCN(C(=O)N2CCOc3ccccc32)C1 (configuration not stated)	2.0	-0.034
NC(=O)c1ccsc1NC(=O)CSc1ccccc1	-1.5	0.266
COC(=O)C1=CNC=C(C(=O)OC)C1c1ccccc1C	28.5*	-0.573
O=C1C=C(c2ccccc2)C(=O)c2ccccc21	1.8	0.465
CC(C)CCn1c(Br)nc2c1c(=O)n(Cc1ccccc1)c(=O)n2C	0.9	-0.28
CCOc1ccccc1C(=S)N1CCOCC1	2.4	-0.465
CCOC(=O)c1ccc(-c2ccc(/C=C(\C#N)C(=O)NCc3cccs3)o2)cc1	-0.7	0.511
O=C(Oc1ccc(Cl)cc1Cl)c1ccc(Br)cc1	3.7	.
Cc1ccc(C)n1-c1ccsc1C(=O)O	17.5	-3.69*
O=C(c1ccc2c(c1)OCO2)N1CCN(C2c3ccccc3-c3ccccc32)CC1	3.0	-2.33*
Cc1cccc2[nH]ncc12	24.7*	0.321
SMILES	Ab BasE inh	LANA-nucl inh
S=c1[nH]c2cc(Cl)c3cccnc3c2o1	51.3*	2.53
Cc1ccc(S(=O)(=O)c2ccc(N/N=C/c3c(O)n(C)c(=O)n(C)c3=O)cc2)cc1	-0.1	.
COc1ccc(S(=O)(=O)N2CCc3ccccc32)cc1C(=O)Nc1ccc2c(c1)OCCO2	1.4	.
CC[C@H]1OC(=O)[C@H](C)[C@@H](OC2CC(C)(OC)C(O)C(C)O2)[C@H](C)[C@@H](OC2OC(C)CC(N(C)C)C2O)[C@](C)(O)C[C@@H](C)/C(=N\OCOCCOC)[C@H](C)[C@@H](O)[C@]1(C)O (some centres not stated)	0.4	0.701
CCOc1ccc(C(=O)Nc2nc3cc4c(cc3s2)OCO4)cc1	0.7	-2.24*
CN1C/C(=N\S(=O)(=O)c2ccccc2)N(C)C1=O	-1.5	0.049
Cc1cc(-c2ccc(S(=O)(=O)N3CCC4(CC3)OCCO4)s2)n[nH]1	-10.5	0.379
O=C(CCC1COc2ccccc2O1)Nc1ccccc1Cl (configuration not stated)	-0.5	2.19
O=C(CN1CCN(C2c3ccccc3-c3ccccc32)CC1)c1ccc2c(c1)OCO2	0.8	0.0085
O=C1C2C3C=CC(C3)C2C(=O)N1c1cccc(N2C(=O)C3C4C=CC(C4)C3C2=O)c1 (configuration not stated)	2.0	.
CCc1c(CSC(=N)N)csc1C	-4.1	-0.085
O=C1Oc2ccccc2C2c3sc(=O)[nH]c3SC(c3ccccc3)C12 (configuration not stated)	0.1	-0.435
CCOC(=O)/C(C#N)=C\c1cc2ccc(OC)cc2[nH]c1=O	13.6	-4.54*
Cc1c(C(=O)N2CCN(Cc3nc4ccccc4s3)CC2)oc2ccccc12	0.2	.
CCOC(=O)C1=C(N)Oc2cc(C)oc(=O)c2C1c1ccccc1F (configuration not stated)	27.7*	-0.569
O=C1CCC(C(=O)OCN2C(=O)c3ccccc3C2=O)=NN1	1.1	.
CCNCc1cccs1	-1.6	.
N#Cc1ccsc1/N=C/c1ccccc1	.	-0.415
Nc1ccc(OCC2CCCO2)cc1 (configuration not stated)	-2.4	0.337
Cc1nn(CC(=O)NCCCN2CCOCC2)c(=O)c2c1sc1ccccc12	-0.7	0.688
N#Cc1c(-c2ccc(Cl)cc2)cc[nH]c1=O	.	0.887
COc1ccccc1CC(=O)N1CCN(S(=O)(=O)c2ccccc2C(F)(F)F)CC1	3.2	.
O=C(O)c1cc(-c2ccccc2)nc2c1cnn2Cc1ccncc1	99.1*	.
CC(=O)Nc1ccccc1C(=O)C(=S)N1CCN(C)CC1	-0.1	.
Cc1cccc(OCC(=O)NC2CCCC2)c1	28.9*	0.052
SMILES	Ab BasE inh	LANA-nucl inh
Nc1cc[n+](CC(O)CO)cc1 (configuration not stated)	-90.3	-3.07*
O=C(CSc1nnc2[nH]c(=O)ccn12)NCc1ccc(F)cc1	0.5	-0.0655
O=C(/C=C/c1ccccc1)Nc1ccc(O)cc1	20.4	.
CC(=O)N1c2ccc(S(=O)(=O)NCC3CCC(C(=O)NCc4ccccn4)CC3)cc2CC1C (configuration not stated)	10.6	-0.844
COC(=O)C1=CNC=C(C(=O)OC)C1c1ccc(Cl)cc1	0.6	0.369
COc1cc(C(=O)N=c2c(C#N)cc3c(=O)n4cccc(C)c4nc3n2C(C)C)cc(OC)c1OC	-0.4	.
CCCCC/C=C\C/C=C\CCCCCCCC(=O)O[C@@H](CO)COC(=O)CCCCCCCCCCCCCCCCC	-2.5	-0.105
CCOC(=O)c1ccccc1NC(=O)/C(C#N)=C/c1ccc(-c2ccc(Cl)cc2)o1	9.7	-4.28*
CCOc1ccc(Cl)cc1N	-0.8	0.124
O=C(CCCn1c(=O)oc2ccccc21)Oc1ccc2c(c1)OCO2	0.4	.
CCc1nn(C)c2c(=O)c(=O)c2n(C)[nH]1	12.5	.
CC1=C(C(=O)OC(C)C)C(c2ccccc2F)C(C#N)=C(N)O1 (configuration not stated)	-3.0	-0.174
CC(=O)NN1C(=O)c2cccc3c(N(C)C)ccc(c23)C1=O	31.6*	.
O=C(CN1CCN(S(=O)(=O)c2ccc3c(c2)OCCO3)CC1)N(Cc1ccccc1)Cc1ccccc1	0.7	.
CC1=CC(=O)C=C(C)C1=NS(=O)(=O)c1ccccc1	25.8*	.
CCn1c(O)c(C=Nc2cccc(O)c2)sc1=S	0.3	-2.41*
CCOc1ccc(C(=O)NC(C(=O)Nc2ccc(S(=O)(=O)N(C)C)cc2)C(C)C)cc1 (configuration not stated)	-0.7	.
CCCCn1c(CNC=O)nc2ccccc21	1.5	-0.375
N#C/C(=C/c1ccc(-c2ccc(S(N)(=O)=O)cc2)o1)C(=O)Nc1cc(Cl)ccc1Cl	29.9	-5.68*
Cc1nc2ccn(Cc3cccnc3)c(=O)c2cc1C(=O)NCCCc1ccco1	2.8	-2.12*
C=CCn1c(C)c(/C=C/C2=CCN(C)CC2)c2ccccc21	-20.2	-10.3
O=c1ccc(-c2ccccc2)nn1CCN1CCCCC1	-0.1	-1.65
CCCCS(=O)(=O)NNc1cc(C(F)(F)F)ccc1Cl	0.4	.
CC1=NN(c2ccc(Cl)cc2)C(=O)C12Cc1c(C)nn(-c3ccccc3)c1N1CCCC12 (configuration not stated)	3.5	.
